# Bioassay records as filed in PubChem BioAssay.
# OX1R antag-1: blocks the human orexin 1 receptor. O43613. OX1R-expressing cells, FRET antagonist read-out. inhibition, % at 6.6 µM. 330,000 tested, 1.8% active. AID 485270; in the data active = inhibition mostly above about 38%, no sharp cut-off; inactive = mostly below about 40%;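 note: 0% = agonist challenge alone and 100% = reference antagonist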
# GalR3 antagonist: antagonists of human GalR3; inhibition, % at 3 µM; 360,000 tested, 0.44% active; HEK293 GalR3-CNG cAMP membrane potential fluorescence; galR3 body fused to GalR1 C-terminus; O60755;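 active = inhibition above the screen-wide average plus 3 SD, cut at about 13% in these data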;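 note: forskolin and galanin both at EC90 stimulate the cells; cAMP rise reported by CNG channel membrane potential dye signal; 0% = forskolin plus galanin with DMSO and 100% = forskolin alone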
# Target sequence (O60755 1-299 limits assumed): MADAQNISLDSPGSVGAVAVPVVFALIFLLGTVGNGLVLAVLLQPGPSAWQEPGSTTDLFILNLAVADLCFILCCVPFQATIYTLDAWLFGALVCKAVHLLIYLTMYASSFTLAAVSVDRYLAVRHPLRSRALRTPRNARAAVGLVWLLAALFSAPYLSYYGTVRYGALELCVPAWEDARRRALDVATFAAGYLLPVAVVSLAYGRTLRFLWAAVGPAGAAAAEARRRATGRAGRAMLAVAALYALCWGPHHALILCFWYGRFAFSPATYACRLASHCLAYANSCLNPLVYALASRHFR
# OX1R antag-2: human HCRTR1 antagonism; 330,000 tested, 0.43% active; inhibition, % at 5 µM; CHO/OX1R cells, Fluo-8 calcium fluorescence, orexin A;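 active = inhibition above its plate's threshold, mean inhibition of all tested compounds on the plate plus 3 SD, cut at about 37% in these data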;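 note: 0% = orexin A challenge wells and 100% = SB-334867-A antagonist wells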
# CHO parental Ca: counter-screen for OX1R antagonists: effect in parental CHO cells; parental CHO-K1, ATP-induced calcium, Fluo-8 fluorescence; inhibition, % at 5.6 µM; 330,000 tested, 0.63% active;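 active = inhibition above that plate's mean sample inhibition plus 3 SD, cut at about 26% in these data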;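 note: 0% = ATP-challenged DMSO wells and 100% = DMSO wells without ATP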
#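 Test system: parental CHO cells; detection: calcium-sensitive Fluo-8 fluorescence; evaluation: percent inhibition of calcium signal; also added: ATP as calcium-mobilizing challenge; repeats: one well per compound; control set: ATP-challenged DMSO wells low, unchallenged DMSO wells high; compound: single nominal dose of 5.6 µM per compound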
# TAAR1 ag: agonists of human TAAR1 | AID 624467 | Q96RJ0 | 360,000 tested, 0.99% active | activation, % at 3 µM | CHO RD-HGA16 TAAR1, Fluo-8 calcium fluorescence; vehicle wells 0%, saturating PEA agonist 100%;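 active = activation above the mean activation of all test compounds in the run plus 3 SD, cut at about 38% in these data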
# Target sequence (Q96RJ0 whole entry, looked up): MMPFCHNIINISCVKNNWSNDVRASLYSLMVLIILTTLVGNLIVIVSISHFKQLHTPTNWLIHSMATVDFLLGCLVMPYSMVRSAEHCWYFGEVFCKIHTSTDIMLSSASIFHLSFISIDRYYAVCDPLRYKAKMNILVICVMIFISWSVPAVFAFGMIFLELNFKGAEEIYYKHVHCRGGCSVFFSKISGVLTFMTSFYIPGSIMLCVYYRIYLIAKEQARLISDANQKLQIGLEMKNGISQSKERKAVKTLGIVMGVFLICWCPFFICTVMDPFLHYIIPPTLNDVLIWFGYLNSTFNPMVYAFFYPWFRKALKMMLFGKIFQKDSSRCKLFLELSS
#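 Signal – calcium-sensitive Fluo-8 signal, excitation 470-495, emission 515-575 nm · System – RD-HGA16 (CHO) cells co-expressing Gα16 and hTAAR1 · Incubation – 17-24 h seeding, 75 min 37 °C dye, 30 min RT · Compound dosing – 3 µM single concentration · Repeats – no replicates (n 1)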
# TAAR1 antagonist: antagonists of human TAAR1; Q96RJ0; CHO RD-HGA16 TAAR1, Fluo-8 calcium fluorescence, antagonist; inhibition, % at 3 µM; 360,000 tested, 1.5% active;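 active = inhibition above a per-plate cutoff, the mean inhibition of test compounds on that plate plus 3 SD, cut at about 49% in these data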;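 note: 0% = DMSO plus EC80 beta-PEA response and 100% = DMSO alone without agonist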
#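 Test system: RD-HGA16 CHO cells with stable hTAAR1 and Gα16 / Probe or stimulus: EC80 β-phenethylamine stimulus / Times: seeding 17-24 h prior, 75-min 37 °C, 30-min RT dye loading / Detection: Fluo-8 calcium-sensitive fluorescence / Read-out basis: % inhibition scaled between DMSO and EC80 PEA controls / Repeats: singlicate, one well per test compound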
# An asterisk follows results filed as active; · = no result shown. Hits are enriched below; roughly 4.3% of the tested compounds scored in any of these assays.
SMILES,OX1R antag-1,GalR3 antagonist,OX1R antag-2,CHO parental Ca,TAAR1 ag,TAAR1 antagonist
Cc1nc(NCC2CCCO2)c2nnn(Cc3ccccc3)c2n1 (stereo not drawn),3,-7,1,-13,14,-11
O=C1C=C(NCCN2CCOCC2)C(=O)c2cnccc21,115*,·,1,-4,·,·
CC(C)NC(=O)C1(C)CSCC(=O)N1Cc1cccc(F)c1 (stereo not drawn),·,-4,·,·,3,0
Cc1cc(C)c(C#N)c(SCC(O)COc2ccc(Br)cc2)n1 (stereo not drawn),15,-2,-27,-14,0,56*
CC(C)N(Cc1ccccc1)S(=O)(=O)c1ccc(-n2cccn2)cc1,·,-5,·,·,1,17
COc1ccc(CN(C)C(=O)c2ccc(COc3ccccc3)cc2)c(OC)c1,10,-10,-22,-13,-1,23
Cn1c(=O)oc2cc(S(=O)(=O)N3CCC(C(=O)NCCc4ccccc4)CC3)ccc21,8,3,-6,41*,1,-3
CCCCCCCCN1C(=O)[C@@H](CC(=O)NCCCOCCCC)C[C@@]2(C(=O)OC)C1=C[C@H](C(C)(C)C)O[C@@H]2C,·,1,·,·,-2,-17
Cc1ccc(NC(=O)CN(C)CC(=O)Nc2cccc(F)c2)cc1S(=O)(=O)N1CCCCCC1,25,-6,-18,-1,8,50*
COc1ccc(/C=N/n2cncn2)cc1Cn1cc([N+](=O)[O-])cn1,11,0,1,-1,0,1
Cc1ccc(NC(=O)C2CCN(C(=O)OC(C)(C)C)CC2)cc1S(=O)(=O)N1CCCCC1,5,-9,-42,-34,2,28
CC(NC(=O)CN1C(=O)NC2(CCCCCC2)C1=O)c1ccccc1Cl (stereo not drawn),9,-5,-11,-8,14,-1
CC(=O)NS(=O)(=O)c1ccc2c(c1)C(=O)c1cc(S(=O)(=O)NC(C)=O)ccc1-2,58*,-2,-13,-10,3,-11
O=C(N/N=C/c1cccnc1)c1cc(-c2cccs2)nc2ccccc12,24,-1,-27,-33,13,21
NS(=O)(=O)OCCCc1ccccc1,19,0,7,-1,10,-20
CCN(CC)S(=O)(=O)c1cccc(C(=O)Nc2nc3cc4c(cc3s2)OCCO4)c1,40,-5,1,8,4,52*
O=C1CC(C(=O)N2CCN(S(=O)(=O)c3cccc(F)c3)CC2)CN1Cc1ccccc1Cl (stereo not drawn),12,-4,-9,-13,2,0
O=C(OCc1ccccc1)N1CCCCC1c1c(Cl)cccc1Br (stereo not drawn),·,-4,·,·,2,30
C=CCNc1nc(NCCCN2CCCC2=O)c2sc(-c3ccccc3)cc2n1,·,0,·,·,2,-4
CC(=O)OC[C@]12CC[C@H]3[C@@](C)(CC[C@H]4C(C)(C)CCC[C@]34C)[C@@H]1C[C@H](C1=CC(=O)O[C@H]1OC(C)=O)O2,-2,·,51*,46*,·,·
CCN1C(=O)C(CC(=O)Nc2ccc(F)cc2)N(CCc2ccc(OC)cc2)C1=S (stereo not drawn),11,-6,3,-12,6,24
Nc1ccn([C@@H]2O[C@H](C(=O)N[C@H](Cc3ccccc3)C(=O)N3CCN(C(=O)N4CCCCC4)CC3)[C@@H](O)[C@H]2O)c(=O)n1,·,-3,·,·,-1,-5
O=C(NCC1COc2ccccc2O1)c1cccc(S(=O)(=O)NCc2ccccc2)c1 (stereo not drawn),51*,-3,-9,-10,10,34
O=C1NC(c2ccccc2)C(C(=O)c2cccs2)C(O)(C(F)(F)F)N1 (stereo not drawn),14,-3,-2,-6,2,10
O=C(NC(=S)N1CCN(Cc2ccccc2)CC1)c1ccco1,-1,9,-17,100*,1,-12
SMILES,OX1R antag-1,GalR3 antagonist,OX1R antag-2,CHO parental Ca,TAAR1 ag,TAAR1 antagonist
CN(C)c1nc(OCCOC(=O)c2ccccc2)nc(N(C)C)n1,18,-2,-27,-15,39*,11
Cc1cc(C(=O)Nn2c(C3CCCCC3)nc3ccccc3c2=O)ccc1[N+](=O)[O-],26,-1,-20,-14,7,7
O=C(NCc1cccs1)c1cc(-c2ccc(O)cc2)on1,2,-6,-4,15,41*,1
Cc1ccc(CNC(=O)c2ccc(NC(=O)CCS(=O)(=O)c3cccs3)cc2)cc1,18,-1,-22,98*,11,9
CCOc1ccc(-c2nnc3sc(COc4ccccc4)nn23)cc1,9,-6,-29,-11,0,-7
CCN(CC)c1ccc(C(=O)OCC(=O)Nc2ccccc2-c2ccccc2)cc1,49*,-5,-3,67*,1,36
O=C(/C=C/c1ccccc1)c1cc(Br)ccc(=O)c1O,34,0,-6,-14,41*,54*
O=C(NCC1CC1)c1ccc2sc([C@@H]3O[C@H](CO)[C@H](O)[C@H](O)[C@H]3O)nc2c1,·,0,·,·,0,-12
O=C(Nc1ccccc1)Nc1ccccc1,·,-8,·,·,39*,19
CC(C)n1c(SCC(=O)Nc2nc3c(s2)CCCC3)nc2c1c(=O)n(C)c(=O)n2C,34,-1,-5,0,25,56*
CC1CCCC(C)N1C(=O)c1ccc2c(c1)S(=O)(=O)c1ccccc1C2=O (stereo not drawn),42*,-7,-22,-15,0,7
Cc1ccc(NC(=O)C2(S(=O)(=O)c3ccc(Cl)cc3)CC2)c(Br)c1,15,-8,-50,-14,-1,-4
CCCCn1c(=NC(=O)c2ccco2)c(C(=O)OCC)cc2c(=O)n3cccc(C)c3nc21,30,-3,-30,-5,5,-6
O=C(N/N=C/c1ccc(OC(=O)c2ccccc2)c([N+](=O)[O-])c1)c1ccc(O)cc1,36,-4,-4,-10,0,53*
Cc1ccc(SC(C)C(=O)Nc2ccc(S(=O)(=O)N3CCOCC3)cc2)cc1 (stereo not drawn),7,-6,-18,-9,39*,22
Cc1cc(-c2cccc([N+](=O)[O-])c2)nc2ccccc12,69*,2,-8,-6,-2,-19
CCOc1ccc(/C=N/NC(=O)c2ccc(Cn3cc([N+](=O)[O-])cn3)o2)cc1,27,-1,-16,-17,1,6
CCN(CC)S(=O)(=O)c1ccc(Oc2ccc(S(=O)(=O)N(CC)CC)cc2)cc1,14,-2,33,58*,8,6
O=C(N/N=C/c1ccc2nccnc2c1)c1ccncc1,55*,-5,-5,-7,1,-5
CCOC(=O)C1CCCN(C(=S)Nc2ccc(Nc3ccccc3)cc2)C1 (stereo not drawn),42,-8,-33,-18,44*,42
CCOC(=O)c1cccc(NC(=O)COc2ccc([N+](=O)[O-])cc2)c1,36,-2,-28,-9,-3,-3
Cc1ccc(C(=O)Nc2cccc(-c3cnc4ccccc4n3)c2)cc1,5,-12,-1,-1,3,1
COc1ccc(/C=C2\SC(=N)N(c3nccs3)C2=O)cc1OC,73*,5,28,26*,2,13
O=C(C[n+]1ccccn1)c1ccccc1,3,-7,-9,-6,8,-3
CC(C)N(Cc1nc(-c2ccccc2)no1)C(=O)CSc1ccccc1,39*,-7,10,-27,16,12
